In the library only some 2.8% were active in any assay of this set; here they are far more common.
PGE2 EP2 inh = blocks the human prostaglandin E2 receptor EP2 | C6 glioma cells expressing human EP2, cAMP TR-FRET; cells stimulated with saturating PGE2 | inhibition, % at 25 µM | 260,000 compounds, 0.52% hits | AID 1422;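 active = percent inhibition above 40 after rounding to a whole number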;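 also: rat C6 glioma host cells with rolipram phosphodiesterase inhibitor present; the protocol text gives 20 µM as final concentration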
NPY-Y1 PAM-ag = human NPY-Y1 potentiation or agonism, primary screen; activation, % at 3.6 µM; P25929; AID 1304; NPY-Y1 expressing cells, potentiator/agonist activation; 220,000 compounds, 0.37% hits; in the data active = activation above about 33%, passing the limit was not always enough;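 also: cells stimulated with NPY at EC10 then isoproterenol at EC100; 0% = low agonist plus stimulus and 100% = saturating agonist plus stimulus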
Target sequence (P25929 whole entry, looked up): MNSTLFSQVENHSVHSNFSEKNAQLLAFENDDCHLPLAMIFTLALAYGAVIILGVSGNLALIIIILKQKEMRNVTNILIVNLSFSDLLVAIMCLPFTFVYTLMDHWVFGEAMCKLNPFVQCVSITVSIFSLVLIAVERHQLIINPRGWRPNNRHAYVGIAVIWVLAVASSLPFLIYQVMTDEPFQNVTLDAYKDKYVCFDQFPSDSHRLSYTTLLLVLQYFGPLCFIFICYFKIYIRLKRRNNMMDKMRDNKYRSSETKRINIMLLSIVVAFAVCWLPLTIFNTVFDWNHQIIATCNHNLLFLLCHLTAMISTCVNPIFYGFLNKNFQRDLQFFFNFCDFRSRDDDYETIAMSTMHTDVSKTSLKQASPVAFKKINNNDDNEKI
NPY-Y2 PAM-ag = potentiates or activates human NPY-Y2 receptor; activation, % at 3.6 µM; 220,000 compounds, 0.45% hits; cells expressing NPY-Y2, potentiator/agonist read-out; P49146; in the data active = activation above about 27%;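 also: cells stimulated with NPY near EC25 plus isoproterenol at EC100; 0% = vehicle plus submaximal agonist and 100% = vehicle plus saturating agonist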
Target sequence (P49146 whole entry, looked up): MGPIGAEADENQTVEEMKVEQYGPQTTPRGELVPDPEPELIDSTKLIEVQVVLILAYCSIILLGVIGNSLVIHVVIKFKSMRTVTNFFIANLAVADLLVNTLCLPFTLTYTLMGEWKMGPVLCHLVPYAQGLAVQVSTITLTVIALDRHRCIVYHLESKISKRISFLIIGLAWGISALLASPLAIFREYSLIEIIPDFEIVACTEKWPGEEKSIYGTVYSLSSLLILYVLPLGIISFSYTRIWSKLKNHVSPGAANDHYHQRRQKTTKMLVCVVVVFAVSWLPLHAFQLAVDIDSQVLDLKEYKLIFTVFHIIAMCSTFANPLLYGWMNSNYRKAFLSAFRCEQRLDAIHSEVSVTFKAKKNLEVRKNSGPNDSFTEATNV
EP2 mod = EP2 receptor (human) modulation; P43116; EP2-expressing cells, cAMP HTRF FRET, PGE2 co-stimulation; induction, % at 25 µM; 260,000 compounds, 0.83% hits;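 active = compounds whose cAMP rise, as percent of the full-agonist control response, exceeds 60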;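 also: rat C6 glioma line stably carrying human EP2 under a CMV promoter; the protocol text gives 20 µM as final concentration; 100% = response of wells given 1 µM PGE2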
NPY Y1 blocker = antagonists of human neuropeptide Y receptor Y1; HEK293-CNG Y1 cells, membrane potential fluorescence; NPY at EC95, then isoproterenol; inhibition, % at 3.6 µM; 200,000 compounds, 1% hits;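 active = inhibition above the campaign mean inhibition of all tested compounds plus 3 SD, cut at about 20% in these data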;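 also: 0% = DMSO wells given NPY plus isoproterenol and 100% = isoproterenol alone without NPY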
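Material: Y1- and CNG-channel-expressing HEK293 cells / Probe or stimulus: NPY 25 nM then isoproterenol 1 µM plus Ro 20-1724 25 µM / Doses: 3.6 µM single dose, DMSO 0.4% / Schedule: compound incubation 1 h at room temperature, readout 45 min post-stimulation / Signal: membrane potential fluorescence / Benchmarks: isoproterenol-only wells as full block versus NPY-plus-isoproterenol wells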
NPY Y2 blocker = antagonists of human neuropeptide Y receptor Y2 | P49146 | AID 793 | inhibition, % at 2.7 µM | NPY-Y2 expressing cells, antagonist mode | 140,000 compounds, 0.99% hits;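 also: 0% = vehicle with agonist challenge and 100% = reference antagonist with challenge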
EP2 confirm = human EP2 receptor cAMP induction, negative in counter-screens; C6 glioma EP2 cells, cAMP HTRF induction; plus low (about EC15) PGE2 agonist; 1,300 compounds, 47% hits; calls only at 20 µM (by protocol); shares compounds with EP2 mod;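 active = cAMP induction above 50% in the main assay while under 30% in all four parallel counter assays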;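 also: rat C6 glioma cells stably expressing human EP2 receptor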
NPY-Y1 ant conf = confirmation of human neuropeptide Y receptor Y1 antagonists | shares compounds with NPY Y1 blocker | HEK293-CNG NPY-Y1, membrane potential fluorescence, cAMP; NPY challenge against isoproterenol-raised cAMP | inhibition, % at 3.6 µM | 1,200 compounds, 21% hits; in the data active = inhibition above about 20%;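 also: 0% = vehicle with agonist plus stimulus and 100% = stimulus alone without agonist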
NPY2 antag ctr = human NPY-Y2 antagonism in NPY-Y1 counter-screen. shares compounds with NPY Y1 blocker. HEK293 NPY-Y2 CNG membrane potential fluorescence; cells given NPY, then isoproterenol. inhibition, % at 3.6 µM. 1,200 compounds, 28% hits. AID 1255;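 also: 0% = DMSO with agonist challenge and 100% = reference antagonist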
* hit, by the source's call. Rule as the data show it, unless noted: active = inhibition above about 17%; inactive = the rest.

What do the screens show for `COc1ccc2c(c1)c(C(=O)CN1CCN(C)CC1)c(C)n2Cc1ccccc1`?
PGE2 EP2 inh: 11.2; NPY-Y1 PAM-ag: -110.5; NPY-Y2 PAM-ag: -19.9; EP2 mod: -12.0; NPY Y1 blocker: 25.5*; NPY Y2 blocker: 15.5; NPY-Y1 ant conf: 8.1; NPY2 antag ctr: 15.1

Results for CC(C)COC(=O)c1ccccc1C(=O)OCC(C)C ?
PGE2 EP2 inh: 18.2; EP2 mod: 23.9

Results for Cc1ccc(C(=O)Nc2ccc(Cl)cc2C(=O)c2ccccc2)cc1 ?
PGE2 EP2 inh: 5.7; NPY-Y1 PAM-ag: -5.2; NPY-Y2 PAM-ag: -34.1; NPY Y1 blocker: 16.0; NPY Y2 blocker: 5.7

What do the screens show for `CCCCn1c(N)c(C(=O)NCc2cccs2)c2nc3ccccc3nc21`?
PGE2 EP2 inh: 2.4; NPY-Y1 PAM-ag: -22.9; NPY-Y2 PAM-ag: 1.2; EP2 mod: 61.6*; NPY Y1 blocker: 2.1; NPY Y2 blocker: -0.1

How did CCN(CC)CCCNC(=O)c1c(O)c2ccccc2n(Cc2ccccc2)c1=O do in these assays?
PGE2 EP2 inh: 8.4; NPY-Y1 PAM-ag: -49.0; NPY-Y2 PAM-ag: -41.0; EP2 mod: -12.2; NPY Y1 blocker: 20.4*; NPY Y2 blocker: 14.6; NPY-Y1 ant conf: 16.4; NPY2 antag ctr: 25.9*

What do the screens show for `Clc1ccc(COC(Cn2ccnc2)c2ccc(Cl)cc2Cl)c(Cl)c1` (stereo not drawn)?
PGE2 EP2 inh: 11.1; NPY-Y1 PAM-ag: -63.4; NPY-Y2 PAM-ag: -11.9; EP2 mod: 2.7; NPY Y1 blocker: 22.9*; NPY Y2 blocker: 16.4; NPY-Y1 ant conf: 30.1*; NPY2 antag ctr: 25.3*

How did CN1CC=C(c2c[nH]c3ccccc23)CC1 do in these assays?
PGE2 EP2 inh: 7.8; NPY-Y1 PAM-ag: -2.2; NPY-Y2 PAM-ag: -0.2; EP2 mod: 3.3; NPY Y1 blocker: 35.6*; NPY Y2 blocker: 1.9; NPY-Y1 ant conf: 5.6; NPY2 antag ctr: 3.0

What do the screens show for `Fc1cc(F)c2c(c1)C1C=CCC1C(c1cccnc1)N2` (stereo not drawn)?
PGE2 EP2 inh: 7.4; EP2 mod: 13.5

Results for O=C1CN=C(c2ccc(Br)cc2)c2c(sc3c2CCCC3)N1CCN1CCOCC1 ?
PGE2 EP2 inh: 9.9; EP2 mod: 30.9

Results for COc1ccc(CN2C(=O)NC(=O)/C(=C\c3ccco3)C2=O)cc1 ?
PGE2 EP2 inh: 16.3; NPY-Y1 PAM-ag: 10.0; NPY-Y2 PAM-ag: 1.1; EP2 mod: -86.5; NPY Y1 blocker: 5.5

Results for CN(C)c1ncc(CN2C3CCC2CC(O)(c2ccccc2F)C3)cn1 (stereo not drawn) ?
PGE2 EP2 inh: 7.5; EP2 mod: -9.9

Results for CC(C)C1(C)N=C(c2ncccc2C(=O)O)NC1=O (stereo not drawn) ?
PGE2 EP2 inh: 7.6; NPY-Y1 PAM-ag: 8.6; NPY-Y2 PAM-ag: -3.6; EP2 mod: 72.2*; NPY Y1 blocker: -1.2; NPY Y2 blocker: 1.1; EP2 confirm: inactive

What do the screens show for `C=CCOc1c(CN2C3CCC2CC(O)(c2nccn2C)C3)cccc1OC` (stereo not drawn)?
PGE2 EP2 inh: 6.6; EP2 mod: -19.0

What do the screens show for `COc1ccc(-n2c(SC)nc3ccccc3c2=O)cc1`?
PGE2 EP2 inh: -1.8; NPY-Y1 PAM-ag: -15.2; NPY-Y2 PAM-ag: -2.6; EP2 mod: 26.1; NPY Y1 blocker: -3.2; NPY Y2 blocker: 0.8

What do the screens show for `CC(=O)N1CCCc2cc(C(O)CN3CC=C(c4ccc(Cl)cc4)CC3)ccc21` (stereo not drawn)?
PGE2 EP2 inh: 12.7; EP2 mod: -64.4

Results for CCOC(=O)c1cccc([P+](=O)O)c1 ?
PGE2 EP2 inh: 9.2; NPY-Y1 PAM-ag: -5.5; NPY-Y2 PAM-ag: 3.4; EP2 mod: 4.7; NPY Y1 blocker: 7.2; NPY Y2 blocker: 8.1

Results for C#CCOc1ccc(CN2C3CCC2CC(O)(c2ccccc2F)C3)cc1 (stereo not drawn) ?
PGE2 EP2 inh: 3.0; EP2 mod: -56.0

How did CNCCc1ccc(O)c(O)c1 do in these assays?
PGE2 EP2 inh: 13.4; EP2 mod: 70.8*

What do the screens show for `Cc1ccc(S(=O)(=O)N[C@@H](CCCCN)C(=O)CCl)cc1`?
PGE2 EP2 inh: 17.1; EP2 mod: 66.5*

What do the screens show for `CN1CCC2(CC1)C(C#N)=C(N)NC(S)=C2C#N`?
PGE2 EP2 inh: 8.0; NPY-Y1 PAM-ag: 6.3; NPY-Y2 PAM-ag: 0.0; EP2 mod: -1.9; NPY Y1 blocker: -1.0; NPY Y2 blocker: 1.1

What do the screens show for `CCOC(=O)C(C)Oc1cc(C)cc2oc(=O)c3c(c12)CCCC3` (stereo not drawn)?
PGE2 EP2 inh: 2.5; NPY-Y1 PAM-ag: -15.9; NPY-Y2 PAM-ag: -18.2; EP2 mod: 57.4; NPY Y1 blocker: 7.4; NPY Y2 blocker: 9.8

What do the screens show for `CCCCCCOC(=O)c1ccccc1N`?
PGE2 EP2 inh: 7.8; NPY-Y1 PAM-ag: 1.0; NPY-Y2 PAM-ag: 7.8; EP2 mod: 63.9*; NPY Y1 blocker: -5.9; NPY Y2 blocker: 1.4

Results for CC1CC(C)CN(C(=O)CN2C3CCC2CC(O)(c2ccco2)C3)C1 (stereo not drawn) ?
EP2 mod: 8.0

How did C[C@H]1OC[C@@H](C[N+](C)(C)C)O1 do in these assays?
PGE2 EP2 inh: 16.4; NPY-Y1 PAM-ag: -69.7; NPY-Y2 PAM-ag: -15.1; EP2 mod: 2.2; NPY Y1 blocker: 43.9*; NPY Y2 blocker: 6.3; NPY-Y1 ant conf: 35.8*; NPY2 antag ctr: 22.1*

Results for Cc1cccc(N2CCN(CCc3ccccc3)CC2)c1C ?
NPY-Y1 PAM-ag: -13.9; NPY-Y2 PAM-ag: -22.4; EP2 mod: -26.1; NPY Y1 blocker: 22.6*; NPY Y2 blocker: 8.1; NPY-Y1 ant conf: 4.7; NPY2 antag ctr: 8.2

Screening data: PubChem BioAssay, several laboratories
